# Assay outcomes: PubChem BioAssay, several laboratories
# Compounds with a hit are over-represented: about 2.2% of the library has one in this group of screens.
# HDAC3 inh: blocks human histone deacetylase 3. O15379. recombinant HDAC3, fluorogenic peptide/trypsin coupled, fluorescence. inhibition, % at 8.3 µM. actives 0.15% (n = 320,000). AID 2718; in the data active = inhibition above about 26%, passing the limit was not always enough
# Target sequence (O15379 whole entry, looked up): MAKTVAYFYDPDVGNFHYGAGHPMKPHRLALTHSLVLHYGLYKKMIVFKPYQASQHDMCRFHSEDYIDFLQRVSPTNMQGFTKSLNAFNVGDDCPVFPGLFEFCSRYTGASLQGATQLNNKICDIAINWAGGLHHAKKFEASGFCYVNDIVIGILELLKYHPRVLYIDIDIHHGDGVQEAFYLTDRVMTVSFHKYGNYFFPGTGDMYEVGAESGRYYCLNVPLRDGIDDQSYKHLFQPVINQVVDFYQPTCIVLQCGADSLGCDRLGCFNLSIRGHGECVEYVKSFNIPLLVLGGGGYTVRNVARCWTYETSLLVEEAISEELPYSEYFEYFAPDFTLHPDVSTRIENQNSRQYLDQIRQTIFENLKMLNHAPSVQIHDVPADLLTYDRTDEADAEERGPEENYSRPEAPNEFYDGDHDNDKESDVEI
# PolyA inhibitor: blocks polyadenylation in yeast reporter cells; S. cerevisiae SKY197-pL101 polyadenylation reporter, beta-gal luminescence; efflux-impaired pdr1/pdr3 knockout yeast; score 100 = 6 SD above DMSO; actives 0.02% (n = 300,000); AID 1875; activity score, % at 12 µM;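 active = lowest replicate activity score at least 50, where 100 means six control SD above control mean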;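 note: yeast exposed to compound for 9 h at 30 °C; higher score means more reporter readthrough which indicates perturbed polyadenylation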
# AI-2 QS mod: modulates the Vibrio harveyi AI-2 quorum sensing system; Vibrio harveyi JMH597 AI-2 luminescence/OD600 ratio, 9 h; active compounds read low; strain lacks LuxN and CqsS sensors; 0 = neutral-control median; activity change, % at 7.5 µM; actives 0.4% (n = 300,000); AID 2094; in the data active = activity change below about -75%, passing the limit was not always enough;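 note: luminescence divided by OD600 gain over 9 h not by final OD600 alone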
# T cruzi inh: T. cruzi replication inhibition; T. cruzi beta-gal in NIH3T3, luminescence, 90 h; actives 1.4% (n = 300,000); inhibition, % (test concentration not listed); AID 1885;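 active = mean inhibition across valid replicates above about 55%, limit read from the data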;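 note: signal also drops with host cell toxicity which is not excluded here; 0% = plate median of DMSO wells and 100% = zero luminescence signal; higher percent means less beta-gal luminescence so fewer parasites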
#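 Assay system: NIH/3T3 fibroblasts plus reporter T. cruzi. Amount: NIH/3T3 cells, 5,000 per well. Buffer or medium: DMEM, 2% fetal bovine serum. Doses: compound pinned at 50 nL/well, DMSO. Schedule: ≥90 h infection period, 3 h prior cell attachment. Signal: luminescent β-galactosidase signal after 60 min lysis. Read-out: parasite load inhibition, %.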
# Efflux pump mplx: inhibitors of Candida antifungal efflux pumps expressed in yeast | inhibition, % at 10 µM | actives 0.44% (n = 330,000) | AID 485275 | S. cerevisiae Candida pump triplex, Nile Red efflux;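 active = plate passing quality check with inhibition over a set limit, or well fluorescence over plate mean plus 4 SD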;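 note: Nile Red retained in pooled yeast measured as flow cytometry median fluorescence; 0% = buffer negative control and 100% = Enniatin B positive control; higher means more Nile Red kept so more efflux inhibition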
# An asterisk follows results filed as active; ? = inconclusive; · = no result shown.
SMILES,HDAC3 inh,PolyA inhibitor,AI-2 QS mod,T cruzi inh,Efflux pump mplx
COc1ccc(CN(C)CCc2ccccn2)cc1OC,-3,-6,10,·,1
CCCC(=O)NC(c1ccccc1OC)c1ccc2cccnc2c1O (configuration not stated),-9,-13,-22,81*,0
CCCC(=O)NC(c1ccco1)c1cc(Cl)c2cccnc2c1O (configuration not stated),-9,11,-5,62*,0
COc1ccc(-c2cc(C(=O)N3CCN(c4ccccc4)CC3)c3ccccc3n2)cc1OC,·,5,33,13,0
Cc1onc(-c2ccccc2)c1CNC(=O)Nc1ccc(C(F)(F)F)cc1,0,10,-1,56*,0
O=C(CC12CC3CC(CC(C3)C1)C2)N/N=C/c1ccc([N+](=O)[O-])o1,2,1,4,55*,-9
O=C(NC(=S)NNC(=O)c1ccccc1O)c1cccc([N+](=O)[O-])c1,-2,-18,30,0,0
COc1c(Cl)cc(Cl)cc1C(=O)Nc1ccc(NC(=O)c2cccs2)cc1,-11,-10,-4,58*,0
Clc1cccc(CSc2ccc(-c3ccco3)nn2)c1,-3,-7,-4,12,0
Brc1csc(/C=N/Nc2nc3ccccc3s2)c1,·,-33,9,9,-1
Cc1ccc(-n2nc3c(=O)n(CCCC(=O)NCc4ccccc4C)nc(C)c3c2C)cc1,-1,-19,18,-6,0
Cn1ncc2c(NCc3ccccc3)ncnc21,-3,5,18,-2,0
CCc1ccc(C(C(=O)NC2CCCC2)N(Cc2cccnc2)C(=O)c2csnn2)cc1 (configuration not stated),2,3,21,-8,0
COc1ccccc1NC(=S)N(Cc1ccc(C)cc1)Cc1ccccn1,6,-3,-9,55*,0
CCOc1ccc(Oc2c(/C=N/NC(=O)COc3ccccc3OC)c(C)nn2-c2ccccc2)cc1,27*,6,25,32,1
CCC[n+]1c2ccccc2cc2ccccc21,-17,-2,2,61*,-1
O=C(CC12CC3CC(CC(C3)C1)C2)NC(=S)Nc1ccc(CN2CCOCC2)cc1,0,-11,0,82*,0
CC(C)(C)c1ccc(NC(=O)COc2ccc(-n3ccnc3)cc2)cc1,1,-7,20,59*,0
O=C1C2CCCN2C(c2ccco2)N1c1ccc(F)cc1 (configuration not stated),7,12,-1,1,0
O=C(c1cccc([N+](=O)[O-])c1)N1CCc2ccccc21,-3,-5,11,3,0
CC1=CC(=O)N(c2ccn(C)n2)C1=O,-1,5,10,-1,0
Cc1ccc(-c2csc(=Nc3cccnc3)n2CCCN2CCCC2=O)cc1C,1,9,6,-55,-2
c1ccc(-c2c[n+]3c(n2-c2ccccc2)SCC3)cc1,6,3,?,55*,0
Cc1ccc(-n2cc(CN3CCC(O)(c4ccccn4)CC3)c(-c3ccc(F)cc3)n2)cc1,4,-2,19,55*,0
N=c1c2c(n(Cc3ccc(Br)cc3)c3c1CCC3)CCCC2,-2,4,24,67*,0
SMILES,HDAC3 inh,PolyA inhibitor,AI-2 QS mod,T cruzi inh,Efflux pump mplx
COc1ccccc1C(=O)Nc1ccc(Cc2ccncc2)cc1,-1,1,31,2,0
COc1ccc2sc(N(CCCN(C)C)C(=O)c3ccc(S(=O)(=O)N4CCc5ccccc5C4)cc3)nc2c1,8,8,8,57*,0
CCCCn1c(N)c(N(CCC(C)C)C(=O)COC(=O)c2ccc([N+](=O)[O-])s2)c(=O)[nH]c1=O,3,·,·,·,0
CCCc1c(CC)c(=N)c2ccccc2n1C,-11,4,·,72*,0
CCN1CCN(CCCNC(=O)c2cc3cc4ccc(OC)cc4nc3o2)CC1,-197,8,6,43,0
Cc1cc(C)cc(-c2nnc(SCc3ccc(C(=O)O)cc3)o2)c1,6,-9,48,-7,0
O=C1C(Cl)=C(Nc2ccccc2)C(=O)c2ccccc21,-2,-34,-6,?,0
O=S1(=O)Nc2c(ccc3cccnc23)-c2ccccc21,11,-87,?,72*,0
Cc1ccccc1-n1cnc2c(sc3nc(N4CCOCC4)c4c(c32)CCCC4)c1=O,2,-27,11,71*,0
Cc1ccccc1NC(=S)NCC1CCN(C(C)c2ccccc2)C1 (configuration not stated),-3,?,-6,58*,0
Cc1ccccc1C1C(C#N)=C2N=C(N)c3c(sc4c3CCCCC4)N2C2=C1C(=O)CC(C)(C)C2 (configuration not stated),2,-4,27,58*,0
O=C(CCc1ccc(Oc2cc([N+](=O)[O-])cc([N+](=O)[O-])c2)cc1)N1CCCCCC1,2,-62,3,68*,0
N#Cc1ccc(N=c2ssnc2Cl)cc1,38*,-33,27,-15,0
CC(=O)NC(C)c1cc(Cl)c2cccnc2c1O (configuration not stated),-2,·,·,·,0
Cc1cc2oc(=O)cc(CN3CCN(S(=O)(=O)c4ccc5c(c4)OCCO5)CC3)c2cc1C,4,-18,10,35,0
CS(=O)(=O)N(CC(=O)N1CCN(Cc2ccccc2)CC1)c1cccc([N+](=O)[O-])c1,-6,-2,6,-3,0
CC(=O)O[C@H]1C(=O)[C@]2(C)[C@H]([C@H](OC(=O)c3ccccc3)[C@]3(O)C[C@H](OC(=O)[C@H](O)[C@@H](NC(=O)c4ccccc4)c4ccccc4)C(C)=C1C3(C)C)[C@]1(OC(C)=O)CO[C@@H]1C[C@@H]2O,5,2,26,51,0
Cn1c2ccccc2c(=O)c2ccc(NCCc3cccs3)cc21,-27,·,·,·,1
O=C(COC(=O)Cc1ccc(S(=O)(=O)N2CCOCC2)s1)NCc1ccccc1,-6,903*,-4,2,0
Cc1ccc(NC(=O)COc2ccccc2CNC(C)(C)CC(C)(C)C)cc1,-12,-9,4,61*,-2
Cc1ccc(-c2nc(NC(=O)c3nn(C)cc3[N+](=O)[O-])sc2C)cc1C,9,-6,25,64*,0
